Reference: ChEMBL document CHEMBL4321819, “Simple Structural Modifications Converting a Bona fide MDM2 PROTAC Degrader into a Molecular Glue Molecule: A Cautionary Tale in the Design of PROTAC Degraders” (J Med Chem, 2019)
Activity calls are given as the source filed them. No cut-off for these calls is given here.

Tests used:
[1] = biological target: T1, E3 ubiquitin-protein ligase Mdm2 (Homo sapiens, UniProt Q00987); assay: Induction of MDM2 degradation in human RS4:11 cells assessed as upregulation of p53 at 1 to 30 nM after 2 hrs by Western blot analysis; type: cell-based
Outline: (§1)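 Western blots of MDM2 and p53 protein were run on RS4;11 cells (wild-type p53) in RPMI 1640 with 10% FBS. 2×10^6 cells/well were treated at the indicated concentrations for 1 h or 2 h. Lysis was in ice-cold buffer with protease inhibitor, followed by probing with specific antibodies.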

Homo sapiens = organism: Homo sapiens; assay: Antiproliferative activity against human RS4:11/IRMI-2 cells harboring p53 hotspot mutation Y236H/R249G assessed as cell growth inhibition after 4 days by WST-8 assay; type: functional, cell-based
Outline: (§2)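 Leukemia cells seeded at 10000–20000 cells/well, breast cancer lines at 5000–10000 cells/well. Serially diluted compound added, then 4 days at 37 °C, 5% CO2. Growth read with WST-8 reagent after at least 1 h, absorbance at 450 nm. RS4;11, MOLM-13 and breast lines were grown in RPMI 1640; MV-4-11 and HL-60 in IMDM; all with 10% FBS. Mean ± SE, at least three independent experiments.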

MDA-MB-231 [2] = assay: Antiproliferative activity against human MDA-MB-231 cells harboring mutant p53 assessed as cell growth inhibition after 4 days by WST-8 assay; type: functional, cell-based; outline: as §2
MDA-MB-231 [3] = assay: Antiproliferative activity against human MDA-MB-231 cells transfected with CRBN siRNA LQ-021086-10-0002 assessed as cell growth inhibition after 4 days by WST-8 assay; type: functional, cell-based; conditions: MDA-MB-231, 72 h, in the assay text read “after 3 days” for “after 4 days”
Outline: (§3)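 MDA-MB-231 or MDA-MB-468 cells transfected for 2 days using Lipofectamine RNAiMAX with MDM2 siRNA, one of two CRBN siRNAs, or non-targeting control siRNA. Compound then added and growth read by WST-8 at 450 nm.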

[4] = biological target: T1, E3 ubiquitin-protein ligase Mdm2; assay: Induction of MDM2 degradation in human RS4:11 cells assessed as downregulation of MDM2 at 1 to 30 nM after 2 hrs by Western blot analysis; type: cell-based; outline: as §1
HL-60 = assay: Antiproliferative activity against human HL60 cells with lack of p53 assessed as cell growth inhibition after 4 days by WST-8 assay; type: functional, cell-based; outline: as §2
MDA-MB-468 [5] = assay: Antiproliferative activity against human MDA-MB-468 cells transfected with CRBN siRNA LQ-021086-10-0002 assessed as cell growth inhibition after 4 days by WST-8 assay; type: functional, cell-based; conditions: MDA-MB-468, 96 h; outline: as §3
[6] = biological target: T1, E3 ubiquitin-protein ligase Mdm2; assay: Induction of MDM2 degradation in human RS4:11 cells assessed as downregulation of MDM2 at 1 to 30 nM after 1 hr by Western blot analysis; type: cell-based; outline: as §1
RS4-11 = assay: Antiproliferative activity against human RS4:11 cells expressing wild type p53 assessed as MDM2-independent cell growth inhibition after 4 days by WST-8 assay; type: functional, cell-based; conditions: RS4-11, 96 h; outline: as §2
[7] = biological target: T2, Protein cereblon/Eukaryotic peptide chain release factor GTP-binding subunit ERF3A/DNA damage-binding protein 1/Cullin-4A (Homo sapiens) (UniProt Q96SW2+Q16531+Q13619+P15170); assay: Protac activity at GSPT1/CUL4/DDB1/CRBN in human RS4:11 cells expressing wild type p53 assessed as decrease in GSPT1 protein level at 10 nM by Western blot analysis; type: cell-based
Outline: (§4)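 RS4;11 (wild-type p53) or RS4;11/IRMI-2 (MDM2 inhibitor-resistant derivative, mutant p53) cells kept in RPMI 1640 with 10% FBS at 37 °C, 5% CO₂. 2×10^6 cells/well treated at the indicated concentrations and times, then lysed in ice-cold lysis buffer with protease inhibitor. GSPT1 detected by Western blot with a specific antibody.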

MDA-MB-231 [8] = assay: Antiproliferative activity against human MDA-MB-231 cells transfected with CRBN siRNA LQ-021086-11-0002 assessed as cell growth inhibition after 4 days by WST-8 assay; type: functional, cell-based; conditions: MDA-MB-231, 96 h; outline: as §3
[9] = biological target: T1, E3 ubiquitin-protein ligase Mdm2; assay: Induction of MDM2 degradation in human RS4:11 cells assessed as upregulation of p53 at 1 to 30 nM after 1 hr by Western blot analysis; type: cell-based; outline: as §1
MDA-MB-468 [10] = assay: Antiproliferative activity against human MDA-MB-468 cells assessed as cell growth inhibition after 4 days in presence of control siRNA for 3 days followed by compound treatment by WST-8 assay; type: functional, cell-based
[11] = biological target: Cellular tumor antigen p53 (Homo sapiens) (UniProt P04637); assay: Activation of p53 in human RS4:11 cells assessed as increase in BAX mRNA expression at 10 nM after 1 to 2 hrs by qRT-PCR analysis; type: cell-based
Outline: (§5)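 RS4;11 cells (RPMI 1640, 10% FBS, 37 °C, 5% CO2) treated with 3 nM or 10 nM compound; total RNA extracted and mRNA of p53 targets MDM2, CDKN1A, PUMA and BAX quantified by qRT-PCR. Mean ± standard error from at least three independent experiments.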

[12] = biological target: T1, E3 ubiquitin-protein ligase Mdm2; assay: Induction of MDM2 degradation in human RS4:11/IRMI-2 cells harboring p53 hotspot mutation Y236H/R249G assessed as downregulation of MDM2 at 1 to 30 nM after 2 hrs by Western blot analysis; type: cell-based
Outline: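 RS4;11/IRMI-2 cells are an MDM2 inhibitor-resistant line derived from RS4;11, with p53 mutations confirmed by sequencing. 2×10^6 cells/well were treated 2 h at the indicated concentrations. MDM2 protein was probed by Western blot after lysis in ice-cold buffer with protease inhibitor.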

MDA-MB-231 [13] = assay: Antiproliferative activity against human MDA-MB-231 cells assessed as cell growth inhibition after 4 days in presence of control siRNA for 3 days followed by compound treatment by WST-8 assay; type: functional, cell-based
MDA-MB-468 [14] = assay: Antiproliferative activity against human MDA-MB-468 cells harboring mutant p53 assessed as cell growth inhibition after 4 days by WST-8 assay; type: functional, cell-based; outline: as §2
[15] = biological target: Cellular tumor antigen p53 (Homo sapiens) (UniProt P04637); assay: Activation of p53 in human RS4:11 cells assessed as increase in MDM2 mRNA expression at 10 nM after 1 to 2 hrs by qRT-PCR analysis; type: cell-based; outline: as §5
MDA-MB-468 [16] = assay: Antiproliferative activity against human MDA-MB-468 cells transfected with CRBN siRNA LQ-021086-11-0002 assessed as cell growth inhibition after 4 days by WST-8 assay; type: functional, cell-based; conditions: MDA-MB-468, 96 h; outline: as §3
[17] = biological target: Cellular tumor antigen p53 (Homo sapiens) (UniProt P04637); assay: Activation of p53 in human RS4:11 cells assessed as increase in PUMA mRNA expression at 10 nM after 1 to 2 hrs by qRT-PCR analysis; type: cell-based; outline: as §5
[18] = biological target: Cellular tumor antigen p53 (Homo sapiens) (UniProt P04637); assay: Activation of p53 in human RS4:11 cells assessed as increase in CDKN1A mRNA expression at 10 nM after 1 to 2 hrs by qRT-PCR analysis; type: cell-based; outline: as §5
[19] = Antiproliferative activity against human RS4:11/IRMI-2 cells harboring p53 hotspot mutation Y236H/R249G assessed as MDM2-independent cell growth inhibition after 4 days by WST-8 assay; type: functional, cell-based; conditions: RS4-11, 96 h; outline: as §2
[20] = biological target: T2, Protein cereblon/Eukaryotic peptide chain release factor GTP-binding subunit ERF3A/DNA damage-binding protein 1/Cullin-4A (Homo sapiens); assay: Protac activity at GSPT1/CUL4/DDB1/CRBN in human RS4:11 cells expressing wild type p53 assessed as decrease in GSPT1 protein level measured upto 24 hrs by Western blot analysis; type: cell-based; outline: as §4

T1 sequence (Q00987 whole entry, looked up): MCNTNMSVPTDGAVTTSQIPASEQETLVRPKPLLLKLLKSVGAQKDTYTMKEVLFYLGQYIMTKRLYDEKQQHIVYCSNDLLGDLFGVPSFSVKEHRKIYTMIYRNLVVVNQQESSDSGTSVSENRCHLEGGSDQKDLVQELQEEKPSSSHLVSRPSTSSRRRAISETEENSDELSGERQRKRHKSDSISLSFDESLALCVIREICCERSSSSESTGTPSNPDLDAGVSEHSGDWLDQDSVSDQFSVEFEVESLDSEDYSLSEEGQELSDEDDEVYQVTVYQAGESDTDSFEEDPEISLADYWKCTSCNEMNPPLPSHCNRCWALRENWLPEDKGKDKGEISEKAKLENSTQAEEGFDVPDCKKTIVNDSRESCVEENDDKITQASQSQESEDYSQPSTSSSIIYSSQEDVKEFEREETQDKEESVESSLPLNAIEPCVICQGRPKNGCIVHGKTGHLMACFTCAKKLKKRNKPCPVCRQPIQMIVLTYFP
Sequence of Cellular tumor antigen p53 (Homo sapiens) (P04637 whole entry, looked up): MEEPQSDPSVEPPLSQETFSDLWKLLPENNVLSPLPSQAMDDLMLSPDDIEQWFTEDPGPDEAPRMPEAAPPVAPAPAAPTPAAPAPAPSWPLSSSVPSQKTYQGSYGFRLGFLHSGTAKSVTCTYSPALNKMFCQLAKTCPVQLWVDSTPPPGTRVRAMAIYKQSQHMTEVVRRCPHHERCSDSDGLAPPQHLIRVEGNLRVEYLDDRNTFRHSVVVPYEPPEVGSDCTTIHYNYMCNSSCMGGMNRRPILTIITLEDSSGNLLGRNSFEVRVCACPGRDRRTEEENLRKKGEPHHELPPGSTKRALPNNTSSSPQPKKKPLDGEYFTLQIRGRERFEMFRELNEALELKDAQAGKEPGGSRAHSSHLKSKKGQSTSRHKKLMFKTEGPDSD
T2 sequence (P15170 whole entry, looked up): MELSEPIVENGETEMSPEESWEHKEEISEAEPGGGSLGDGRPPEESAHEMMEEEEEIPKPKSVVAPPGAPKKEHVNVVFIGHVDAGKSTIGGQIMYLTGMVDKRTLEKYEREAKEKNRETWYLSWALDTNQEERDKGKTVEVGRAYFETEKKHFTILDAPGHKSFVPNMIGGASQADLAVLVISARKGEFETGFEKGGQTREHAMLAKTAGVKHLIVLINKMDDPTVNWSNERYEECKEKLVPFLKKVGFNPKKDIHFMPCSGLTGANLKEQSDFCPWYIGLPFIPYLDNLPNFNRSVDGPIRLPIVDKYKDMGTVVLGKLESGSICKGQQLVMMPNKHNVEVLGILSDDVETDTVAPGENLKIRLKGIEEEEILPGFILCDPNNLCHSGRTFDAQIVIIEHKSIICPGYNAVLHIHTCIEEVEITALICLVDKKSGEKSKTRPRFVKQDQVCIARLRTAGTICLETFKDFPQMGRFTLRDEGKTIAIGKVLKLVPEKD
T2 sequence (Q13619 whole entry, looked up): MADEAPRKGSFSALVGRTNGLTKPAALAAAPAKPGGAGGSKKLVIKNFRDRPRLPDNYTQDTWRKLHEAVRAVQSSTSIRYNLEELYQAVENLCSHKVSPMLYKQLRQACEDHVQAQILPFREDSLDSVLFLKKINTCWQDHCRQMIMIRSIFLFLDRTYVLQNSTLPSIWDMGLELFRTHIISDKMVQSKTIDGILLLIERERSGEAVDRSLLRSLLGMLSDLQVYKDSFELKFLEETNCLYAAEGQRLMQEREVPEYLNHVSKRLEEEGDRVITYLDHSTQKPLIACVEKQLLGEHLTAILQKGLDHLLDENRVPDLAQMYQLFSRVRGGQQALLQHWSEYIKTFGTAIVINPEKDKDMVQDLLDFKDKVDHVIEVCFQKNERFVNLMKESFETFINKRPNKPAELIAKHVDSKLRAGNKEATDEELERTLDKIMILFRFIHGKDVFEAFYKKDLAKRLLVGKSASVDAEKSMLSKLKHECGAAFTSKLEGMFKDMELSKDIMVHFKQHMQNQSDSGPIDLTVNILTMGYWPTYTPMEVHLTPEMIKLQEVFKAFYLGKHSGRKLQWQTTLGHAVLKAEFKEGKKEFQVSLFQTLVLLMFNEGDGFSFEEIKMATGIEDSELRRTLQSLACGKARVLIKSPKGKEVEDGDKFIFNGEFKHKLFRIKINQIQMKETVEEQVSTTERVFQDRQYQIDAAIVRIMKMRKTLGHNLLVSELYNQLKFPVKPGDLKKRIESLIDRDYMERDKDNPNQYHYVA
T2 sequence (Q16531 whole entry, looked up): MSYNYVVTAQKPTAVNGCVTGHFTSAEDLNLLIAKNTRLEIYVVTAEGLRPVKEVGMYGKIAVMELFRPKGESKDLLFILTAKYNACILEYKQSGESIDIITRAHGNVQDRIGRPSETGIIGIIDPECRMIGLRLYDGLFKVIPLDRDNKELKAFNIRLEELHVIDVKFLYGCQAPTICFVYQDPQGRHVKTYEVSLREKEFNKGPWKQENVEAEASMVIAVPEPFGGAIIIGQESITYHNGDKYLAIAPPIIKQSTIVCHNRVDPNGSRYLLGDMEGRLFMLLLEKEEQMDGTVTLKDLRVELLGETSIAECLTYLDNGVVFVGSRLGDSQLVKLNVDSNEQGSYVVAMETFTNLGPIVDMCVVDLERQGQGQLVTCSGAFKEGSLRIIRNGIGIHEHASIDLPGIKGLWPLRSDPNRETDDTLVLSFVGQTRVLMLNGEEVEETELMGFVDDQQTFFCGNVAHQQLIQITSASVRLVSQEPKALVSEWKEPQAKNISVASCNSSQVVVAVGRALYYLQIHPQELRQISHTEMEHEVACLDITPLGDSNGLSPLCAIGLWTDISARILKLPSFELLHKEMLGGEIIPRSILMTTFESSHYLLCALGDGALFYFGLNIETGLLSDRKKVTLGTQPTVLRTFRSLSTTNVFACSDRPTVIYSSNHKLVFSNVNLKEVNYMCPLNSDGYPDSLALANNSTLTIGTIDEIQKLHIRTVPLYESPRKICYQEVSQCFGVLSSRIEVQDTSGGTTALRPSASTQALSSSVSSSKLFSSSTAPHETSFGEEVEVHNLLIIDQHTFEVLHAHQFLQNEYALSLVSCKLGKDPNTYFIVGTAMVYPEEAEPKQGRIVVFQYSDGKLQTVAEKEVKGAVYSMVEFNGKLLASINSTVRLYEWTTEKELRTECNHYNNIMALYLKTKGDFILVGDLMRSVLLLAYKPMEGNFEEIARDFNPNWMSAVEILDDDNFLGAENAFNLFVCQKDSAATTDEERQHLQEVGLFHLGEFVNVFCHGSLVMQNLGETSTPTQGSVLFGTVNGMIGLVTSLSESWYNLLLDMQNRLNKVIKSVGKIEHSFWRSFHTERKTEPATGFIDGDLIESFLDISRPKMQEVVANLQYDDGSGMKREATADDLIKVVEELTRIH
T2 sequence (Q96SW2 whole entry, looked up): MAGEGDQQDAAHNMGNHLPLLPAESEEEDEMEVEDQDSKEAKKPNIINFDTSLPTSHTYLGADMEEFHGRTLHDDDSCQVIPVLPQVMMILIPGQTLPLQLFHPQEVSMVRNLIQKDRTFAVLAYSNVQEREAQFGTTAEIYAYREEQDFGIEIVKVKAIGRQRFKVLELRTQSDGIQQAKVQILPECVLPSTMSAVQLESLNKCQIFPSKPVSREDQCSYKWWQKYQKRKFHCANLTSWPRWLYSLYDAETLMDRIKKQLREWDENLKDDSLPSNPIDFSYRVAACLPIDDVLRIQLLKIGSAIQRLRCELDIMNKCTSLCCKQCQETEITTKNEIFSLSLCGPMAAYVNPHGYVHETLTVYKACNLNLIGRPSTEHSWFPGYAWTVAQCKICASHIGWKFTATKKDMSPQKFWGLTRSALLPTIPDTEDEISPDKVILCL

In the case of O=C1CCC(N2Cc3c(CCCCCNC(=O)c4ccc(NC(=O)[C@@H]5NC6(CCCCC6)[C@@]6(C(=O)Nc7cc(Cl)ccc76)[C@H]5c5cccc(Cl)c5F)cc4)cccc3C2=O)C(=O)N1 (stereo partly drawn), the Activity [1] is reported as “Active”, the “growth inhibition (GI)” value (Homo sapiens) is reported as “inactive” and the “growth inhibition (GI)” value (MDA-MB-231 [2]) is reported as “inactive”. The IC50 (MDA-MB-231 [3]) was greater than 3 µM, the Activity [4] was “Active” and the “growth inhibition (GI)” value (HL-60) was “inactive”. The IC50 (MDA-MB-468 [5]) was greater than 3 µM, the Activity [6] was “Active” and the IC50 (RS4-11) was 0.0079 µM. For the same molecule, the Activity [7] was “inactive”, the IC50 (MDA-MB-231 [8]) was greater than 3 µM and the Activity [9] was “Active”. For the same molecule, the IC50 (MDA-MB-468 [10]) was greater than 3 µM, the Activity [11] was “Active” and the Activity [12] was “Active”. For the same molecule, the IC50 (MDA-MB-231 [13]) was greater than 3 µM, the “growth inhibition (GI)” value (MDA-MB-468 [14]) was “inactive” and the Activity [15] was “Active”. The IC50 (MDA-MB-468 [16]) was greater than 3 µM, the Activity [17] was “Active” and the Activity [18] was “Active”. The IC50 [19] was greater than 10 µM and the Activity [20] was “inactive”.
